Measured values from ChEMBL document CHEMBL1765049, “Inhibitory properties of 2-substituent-1H-benzimidazole-4-carboxamide derivatives against enteroviruses” (Bioorg Med Chem, 2011).

tested on: not listed separately; test: Selectivity index, ratio of TC50 for african green monkey Vero cells to IC50 for Coxsackievirus A16; assay type: toxicity, cell-based; settings: read-out: Selectivity Index
Outline: (§1)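 Selectivity index is calculated as TC50 in Vero cells divided by the antiviral IC50 against the named enterovirus. Both values come from the same Vero cytopathic-effect assay, with compounds dissolved in DMSO and diluted in medium.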

Compared with `COc1ccc(-c2nc3c(C(=O)Nc4ccccc4F)cccc3[nH]2)cc1OC`, `COc1ccc(-c2nc3c(C(=O)Nc4nc5ccccc5[nH]4)cccc3[nH]2)cc1OC` is lower in selectivity ratio: 7 for the first, 5.2 for the second.

Going from `COc1ccc(-c2nc3c(C(=O)Nc4ccccc4F)cccc3[nH]2)c(OC)c1OC` to `COc1ccc(-c2nc3c(C(=O)Nc4ncccc4O)cccc3[nH]2)cc1OC`, the selectivity ratio rises from 3 to 5.2.

Going from `COc1ccc(-c2nc3c(C(=O)N[C@H](CO)[C@H](O)c4ccc([N+](=O)[O-])cc4)cccc3[nH]2)cc1OC` to `COc1ccc(-c2nc3c(C(=O)Nc4c[nH]cn4)cccc3[nH]2)cc1OC`, the selectivity ratio rises from 1.7 to 3.

Compared with `COc1ccc(-c2nc3c(C(=O)Nc4nc(C#N)c(C#N)[nH]4)cccc3[nH]2)cc1OC`, `COc1ccc(-c2nc3c(C(=O)Nc4cnccn4)cccc3[nH]2)cc1OC` is lower in selectivity ratio: 4.3 for the first, 3 for the second.

tested on: Coxsackievirus B3; test: Antiviral activity against Coxsackievirus B3 infected in african green monkey Vero cells assessed as inhibition of viral growth after 24 hrs by Reed-Muench method; assay type: functional, organism-based; settings: Enterovirus B
Outline: (§2)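 Vero cells were seeded and after 24 h exposed to virus for 2 h. Compounds were then added after being dissolved in DMSO and diluted in culture medium. Cell-control and virus-control wells were run alongside. Cytopathic effect was scored once the virus wells exceeded grade 4. The 50% inhibitory concentration of virus growth was calculated by the Reed–Muench method.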

Compared with `COc1ccc(-c2nc3c(C(=O)Nc4ccccc4F)cccc3[nH]2)cc1OC`, `COc1ccc(-c2nc3c(C(=O)Nc4ccccc4F)cccc3[nH]2)c(OC)c1OC` is 2.8-fold higher in IC50: 3.5 µM for the first, 9.8 µM for the second. The first is the more potent here.

Going from `Cc1csc(NC(=O)c2cccc3[nH]c(-c4ccccn4)nc23)n1` to `O=C(N[C@H](CO)[C@H](O)c1ccc([N+](=O)[O-])cc1)c1cccc2[nH]c(-c3cccnc3)nc12`, the IC50 rises from 1.76 µM to 28.6 µM (16-fold). The first is the more potent here.

tested on: not listed separately; test: Selectivity index, ratio of TC50 for african green monkey Vero cells to IC50 for Coxsackievirus B3; assay type: toxicity, cell-based; settings: read-out: Selectivity Index; outline: as §1

Compared with `COc1ccc(-c2nc3c(C(=O)Nc4ccccc4F)cccc3[nH]2)cc1OC`, `COc1ccc(-c2nc3c(C(=O)Nc4ccccc4F)cccc3[nH]2)c(OC)c1OC` is lower in selectivity ratio: 7 for the first, 3.9 for the second.

First: Cc1csc(NC(=O)c2cccc3[nH]c(-c4ccccn4)nc23)n1
Second: O=C(N[C@H](CO)[C@H](O)c1ccc([N+](=O)[O-])cc1)c1cccc2[nH]c(-c3cccnc3)nc12
The selectivity ratio of the first is higher: 10 for the first, 5.2 for the second.

tested on: not listed separately; test: Cytotoxicity against african green monkey Vero cells; assay type: cell-based; settings: chlorocebus sabaeus, Vero cells; read-out: TC50 (the source's name)
Outline: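 TC50 is the compound concentration killing 50% of Vero cells (inhibiting cell growth by 50%). Compounds were dissolved in DMSO and diluted in medium, then added to seeded Vero cells. Cell wells were examined when cytopathic effect in virus-infected control wells exceeded grade 4.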

Compared with `COc1ccc(-c2nc3c(C(=O)Nc4ccccc4F)cccc3[nH]2)cc1OC`, `COc1ccc(-c2nc3c(C(=O)Nc4nc5ccccc5[nH]4)cccc3[nH]2)cc1OC` is 2.1-fold higher in CC50: 24.5 µM for the first, 51.8 µM for the second.

Compared with `Cc1csc(NC(=O)c2cccc3[nH]c(-c4ccccn4)nc23)n1`, `COc1ccc(-c2nc3c(C(=O)Nc4ncccc4O)cccc3[nH]2)cc1OC` is 9.3-fold higher in CC50: 17.7 µM for the first, 164 µM for the second.

Going from `O=C(N[C@H](CO)[C@H](O)c1ccc([N+](=O)[O-])cc1)c1cccc2[nH]c(-c3cccnc3)nc12` to `COc1ccc(-c2nc3c(C(=O)N[C@H](CO)[C@H](O)c4ccc([N+](=O)[O-])cc4)cccc3[nH]2)cc1OC`, the CC50 falls from 148 µM to 14.5 µM (10-fold).

Going from `COc1ccc(-c2nc3c(C(=O)Nc4ccccc4F)cccc3[nH]2)c(OC)c1OC` to `COc1ccc(-c2nc3c(C(=O)Nc4cnccn4)cccc3[nH]2)cc1OC`, the CC50 rises from 37.8 µM to 98.8 µM (2.6-fold).

Compared with `COc1ccc(-c2nc3c(C(=O)Nc4c[nH]cn4)cccc3[nH]2)cc1OC`, `COc1ccc(-c2nc3c(C(=O)Nc4nc(C#N)c(C#N)[nH]4)cccc3[nH]2)cc1OC` is 7.1-fold lower in CC50: 306 µM for the first, 43.1 µM for the second.

tested on: Coxsackievirus A16; test: Antiviral activity against Coxsackievirus A16 infected in african green monkey Vero cells assessed as inhibition of viral growth after 24 hrs by Reed-Muench method; assay type: functional, cell-based; settings: Enterovirus A, Vero, 24 h; read-out: IC50; outline: as §2

First: COc1ccc(-c2nc3c(C(=O)Nc4ccccc4F)cccc3[nH]2)cc1OC
Second: COc1ccc(-c2nc3c(C(=O)Nc4nc5ccccc5[nH]4)cccc3[nH]2)cc1OC
The IC50 of the first is 2.9-fold lower: 3.5 µM for the first, 9.98 µM for the second. The first is the more potent here.

Compared with `COc1ccc(-c2nc3c(C(=O)Nc4ccccc4F)cccc3[nH]2)c(OC)c1OC`, `COc1ccc(-c2nc3c(C(=O)Nc4ncccc4O)cccc3[nH]2)cc1OC` is 1.9-fold higher in IC50: 16.9 µM for the first, 31.7 µM for the second.

First: COc1ccc(-c2nc3c(C(=O)N[C@H](CO)[C@H](O)c4ccc([N+](=O)[O-])cc4)cccc3[nH]2)cc1OC
Second: COc1ccc(-c2nc3c(C(=O)Nc4c[nH]cn4)cccc3[nH]2)cc1OC
The IC50 of the first is 12-fold lower: 8.37 µM for the first, 102 µM for the second.

Compared with `COc1ccc(-c2nc3c(C(=O)Nc4nc(C#N)c(C#N)[nH]4)cccc3[nH]2)cc1OC`, `COc1ccc(-c2nc3c(C(=O)Nc4cnccn4)cccc3[nH]2)cc1OC` is 3.3-fold higher in IC50: 9.98 µM for the first, 32.9 µM for the second. The first is the more potent here.
